KCNQ1 block: inhibitors of human KCNQ1 channel, primary screen, cell-based, thallium flux, high-throughput; CHO-K1 KCNQ1, FluxOR thallium flux fluorescence; hits give high values; 1.3% of 310,000 active; Potassium voltage-gated channel subfamily KQT member 1 (Homo sapiens), P51787; B-score at 10 µM;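 active means compounds whose thallium flux B-score, printed positive for inhibition, exceeds three library SD while starting fluorescence stays within three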;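 further: channel opened by potassium depolarization with thallium stimulus after 20 min compound exposure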
KCNQ1 pot: potentiators or activators of KCNQ1 channel, primary screen, cell-based, thallium flux, high-throughput | Potassium voltage-gated channel subfamily KQT member 1 (Homo sapiens), P51787 | AID 2648, 2010 | B-score at 10 µM | 0.35% of 310,000 active | CHO-K1 KCNQ1, thallium flux FluxOR fluorescence; hits give high values;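 active means fluorescence ratio B-score, a plate-corrected score, at least three library SD, with initial intensity B-score within 5 SD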
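System: CHO-K1 cells stably expressing KCNQ1 / Medium: assay buffer for compound exposure, DMSO matched across wells / Reagent: thallium- and potassium-containing depolarizing buffer / Compound: one concentration, matched DMSO / Incubation: 20 min compound pretreatment at room temperature / Measured by: kinetic FluxOR fluorescence, 10 s baseline plus 110 s post-stimulus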
hERG rescue: hERG rescue from dofetilide block, primary screen, cell-based, CHO-hERG, FluxOR thallium flux, dofetilide IC70. Voltage-gated inwardly rectifying potassium channel KCNH2 (Homo sapiens), Q12809. dofetilide IC70 present. activation (rescue from dofetilide block), less the hit threshold, % at 10 µM. 0.51% of 310,000 active. AID 1511, 2009;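 active means activation above the mean of controls blocked by dofetilide plus 5 SD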;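 further: thallium influx through hERG after potassium depolarization seen as dye fluorescence rise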
KCNK3 inh: human KCNK3 channel inhibitors, primary screen, CHO cells, FluxOR thallium flux, B-score; Potassium channel subfamily K member 3 (Homo sapiens), O14649; 0.84% of 340,000 active; B-score at 10 µM; FluxOR fluorescence; hits give low values;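 active means B-score under library mean minus 4 SD, starting fluorescence ratio at most library mean plus 5 SD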;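 further: more negative B-score means stronger inhibition of thallium flux through KCNK3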
KCNK9 block: KCNK9 potassium channel inhibitors, primary screen, HEK293 cells, thallium flux | FluxOR thallium flux fluorescence; hits give low values | B-score at 10 µM | AID 488922, 2010 | Potassium channel subfamily K member 9 (Homo sapiens), Q9NPC2 | 1.2% of 310,000 active;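 active means ratio B-score over 3 SD below the library mean, with starting fluorescence within 5 SD of its mean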;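 further: negative B-score means less thallium flux so channel inhibition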
Target sequence (Q9NPC2 whole entry, looked up): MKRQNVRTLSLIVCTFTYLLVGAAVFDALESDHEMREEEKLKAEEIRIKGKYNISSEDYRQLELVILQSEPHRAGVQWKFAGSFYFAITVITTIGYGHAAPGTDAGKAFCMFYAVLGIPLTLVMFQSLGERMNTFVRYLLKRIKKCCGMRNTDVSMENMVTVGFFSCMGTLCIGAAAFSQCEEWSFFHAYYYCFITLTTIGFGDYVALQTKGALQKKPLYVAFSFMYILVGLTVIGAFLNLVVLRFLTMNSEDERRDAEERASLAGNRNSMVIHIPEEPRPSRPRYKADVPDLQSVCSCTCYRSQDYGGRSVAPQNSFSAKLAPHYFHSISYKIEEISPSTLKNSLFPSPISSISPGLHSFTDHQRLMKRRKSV
KCNK9 block conf: KCNK9 potassium channel inhibitors, confirmation, HEK293 cells, thallium flux, duplicate; shares compounds with KCNK9 block; FluxOR thallium flux fluorescence; inhibition, % at 10 µM; 43% of 4,900 active;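 active means thallium signal inhibited by more than 5 SD of the compound-free buffer control wells, on both duplicate plates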;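 further: 0% = assay buffer control wells without compound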
Kir21 sel: mouse Kir2.1 channel inhibition, confirmation, selectivity assay for KCNK9 modulator project, cell-based, HEK293, thallium flux | shares compounds with KCNK9 block | Kir2.1 cells, FluxOR thallium flux fluorescence | inhibition, % at 10 µM | 4% of 4,900 active;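 active means thallium signal drop more than 5 SD beyond the mean of the no-compound control wells, seen in both duplicate plates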;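 further: signal is fluorescence rise after thallium addition divided by baseline fluorescence; plate controls were assay buffer only for no effect and full block by chlorpromazine control for full effect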
KCNK9 uninduced: thallium flux in non-induced HEK293 cells, confirmation, counter-screen for KCNK9 inhibitor project, cell-based, second counter screen, non-induced KCNK9-HEK293; AID 492997, 2010; FluxOR thallium flux; 40% of 4,900 active; shares compounds with KCNK9 block; inhibition, % at 10 µM;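 active means thallium signal drop beyond 5 SD of the untreated control mean, on both duplicate plates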;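 further: plate controls were buffer only IC0 wells for no effect and SID17386958 at its maximal inhibitory level for full effect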
An asterisk follows results filed as active. The list is not random: actives were taken first. Their share in the collection is about 3.1%.

For Cc1ccccc1OCC(=O)NC(=S)Nc1cccc2cc(O)ccc12 the results were KCNQ1 block inactive, KCNQ1 pot inactive, hERG rescue -9, KCNK3 inh inactive, KCNK9 block -8.9*, KCNK9 block conf 52%*, Kir21 sel inactive and KCNK9 uninduced inactive.
Screening Cc1c(C(=O)Nc2cccnc2Cl)oc2ccccc12 returned KCNQ1 block inactive, KCNQ1 pot inactive, hERG rescue -7, KCNK3 inh inactive and KCNK9 block inactive.
For CCc1nnc(NC(=O)CSc2nnc(-c3ccccc3OC)n2-c2ccccc2)s1 the results were KCNQ1 block inactive, KCNQ1 pot inactive, hERG rescue -16, KCNK3 inh inactive, KCNK9 block -17*, KCNK9 block conf 68%*, Kir21 sel inactive and KCNK9 uninduced 32%*.
Screening CCOc1ccccc1OCCN1CCC(Cc2ccccc2)CC1 returned KCNQ1 block inactive, KCNQ1 pot inactive, hERG rescue -12, KCNK3 inh inactive, KCNK9 block inactive, KCNK9 block conf inactive, Kir21 sel inactive and KCNK9 uninduced inactive.
Cc1ccnc(N2CCN(C(=O)CSc3nc4ccccc4nc3N3CCC(C)CC3)CC2)c1 was read as KCNQ1 block inactive, KCNQ1 pot inactive, hERG rescue -14, KCNK3 inh inactive, KCNK9 block inactive, KCNK9 block conf inactive, Kir21 sel inactive and KCNK9 uninduced inactive.
For Fc1ccccc1N1CCN(Cc2cc(-c3ccccc3)on2)CC1 the results were KCNQ1 block inactive, KCNQ1 pot inactive, hERG rescue -5, KCNK3 inh inactive, KCNK9 block inactive, KCNK9 block conf inactive, Kir21 sel inactive and KCNK9 uninduced inactive.
Cc1cccc(OC2(c3ccccc3)OC(=O)c3ccccc32)c1C (stereo not drawn) was read as KCNQ1 block inactive, KCNQ1 pot inactive, hERG rescue -11, KCNK3 inh inactive, KCNK9 block -13*, KCNK9 block conf 52%*, Kir21 sel inactive and KCNK9 uninduced 42%*.
For Cc1ccc(NC(=O)CNC2CCS(=O)(=O)C2)cc1C (stereo not drawn) the results were KCNQ1 block inactive, KCNQ1 pot inactive, hERG rescue -5, KCNK3 inh inactive and KCNK9 block inactive.
O=c1[nH]c2cc(Cl)c(Br)cc2o1 was read as KCNK3 inh inactive.
Screening O=C(Cn1cnc2cc([N+](=O)[O-])ccc2c1=O)Nc1cccc(S(=O)(=O)N2CCCCC2)c1 returned KCNK3 inh inactive.
Screening COC(=O)c1ccccc1CON1C(=O)C(C)(C)N(OCc2ccccc2C(=O)OC)C(=O)C1(C)C returned KCNQ1 block inactive, KCNQ1 pot inactive, hERG rescue -10, KCNK3 inh inactive, KCNK9 block inactive, KCNK9 block conf inactive, Kir21 sel inactive and KCNK9 uninduced inactive.
`O=C(CCC1CCCC1)N1CCN(C(=O)c2cccnc2)CC1` gave KCNQ1 block inactive, KCNQ1 pot inactive, hERG rescue -3, KCNK3 inh inactive and KCNK9 block inactive.
For CCc1nc(Sc2nnnn2-c2ccccc2)c2c3c(sc2n1)CCCC3 the results were KCNQ1 block inactive, KCNQ1 pot inactive, hERG rescue -5, KCNK3 inh inactive, KCNK9 block inactive, KCNK9 block conf inactive, Kir21 sel inactive and KCNK9 uninduced inactive.
CCC1C(=NO)C(CC)C(c2ccccc2)NC1c1ccccc1 (stereo not drawn) was read as KCNQ1 block inactive, KCNQ1 pot inactive, hERG rescue -11, KCNK3 inh inactive, KCNK9 block inactive, KCNK9 block conf inactive, Kir21 sel inactive and KCNK9 uninduced inactive.
Screening CCOC(=O)C1(CCOc2ccccc2)CCN(Cc2ccc(F)c(OC)c2)CC1 returned KCNQ1 block inactive, KCNQ1 pot inactive, hERG rescue -5, KCNK3 inh inactive, KCNK9 block inactive, KCNK9 block conf inactive, Kir21 sel inactive and KCNK9 uninduced inactive.
For O=C(O)c1cccc(NC(=O)c2ccccc2)c1 the results were KCNK3 inh inactive.
Screening COC(=O)c1ccccc1C(=O)N1CCCC(C(=O)c2ccc(OC)c(OC)c2)C1 (stereo not drawn) returned KCNQ1 block inactive, KCNQ1 pot inactive, hERG rescue -8, KCNK3 inh inactive and KCNK9 block inactive.
CCN1CCCc2cc(CN(CCN3CCOCC3)C(=S)Nc3cccc(Cl)c3)ccc21 was read as KCNQ1 block inactive, KCNQ1 pot inactive, hERG rescue -13, KCNK3 inh inactive, KCNK9 block inactive, KCNK9 block conf inactive, Kir21 sel inactive and KCNK9 uninduced inactive.
For NC(=O)CSc1nc2c(c(=O)n1-c1ccccc1)C1(CCCCC1)Cc1ccccc1-2 the results were KCNQ1 block inactive, KCNQ1 pot inactive, hERG rescue -3, KCNK3 inh inactive and KCNK9 block inactive.
`O=C(Nc1nnc(-c2ccc(F)cc2)o1)c1ccc(S(=O)(=O)N2CCOCC2)cc1` gave KCNQ1 block inactive, KCNQ1 pot inactive, hERG rescue -4, KCNK3 inh inactive and KCNK9 block inactive.
CCc1ccc(Nc2nnc(SC3CCOC3=O)s2)cc1 (stereo not drawn) was read as KCNQ1 block inactive, KCNQ1 pot inactive, hERG rescue -7, KCNK3 inh inactive and KCNK9 block inactive.
Screening O=C(OCC(=O)N1CCCc2ccccc21)c1cccc(S(=O)(=O)N2CCOCC2)c1 returned KCNQ1 block inactive, KCNQ1 pot inactive, hERG rescue -8, KCNK3 inh inactive and KCNK9 block inactive.
CC(NC(=O)C1CCC1)c1ccc(Br)cc1 (stereo not drawn) was read as KCNQ1 block inactive, KCNQ1 pot inactive, hERG rescue -1, KCNK3 inh inactive and KCNK9 block inactive.
